# Like-named read-outs stand apart in the source and are kept apart here.
# Tests used:
# [1] = assay type: in vivo, human (healthy Chinese volunteers); conditions: n=10; for Urine excretion (% of dose): single oral dose 1000 mg, mean±SD
# [2] = assay type: in vitro ADME, human; conditions: urine
# In short: (§1)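 Glucosamine was spiked into blank human matrix at low and high QC levels: plasma 0.020 and 1.66 μg/mL, urine 2.21 and 42.7 μg/mL, n=2. Freeze-thaw used 24 h at −20 °C, thawing at room temperature and 12 h refreezing, up to three cycles. Short-term storage was 8 h at room temperature and long-term storage up to 60 days at −20 °C. Samples were compared with fresh references and accuracy given as found versus nominal.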
# [3] = assay type: in vitro ADME, human; conditions: for Stability, Accuracy (% of nominal conc.): plasma
# In short: as §1
# [4] = cited from earlier work
# [5] = assay type: in vivo, human (healthy Chinese volunteers); conditions: for Cmax: plasma
# In short: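 Open-label, randomized, parallel-group study. Thirty healthy volunteers (5 men, 5 women per group) took single oral doses of 500, 1000 or 1500 mg glucosamine sulfate, as dispersible tablets, with 250 mL water after an overnight fast. The 500 mg group continued at 500 mg t.i.d. for 7 days, with troughs on days 4–7. Heparinized plasma was taken from 0 to 24 h. Cmax came from the observed curves, other parameters from non-compartmental analysis, and group differences from ANOVA.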
# [6] = before administration, Chinese volunteers
# [7] = before administration, Chinese volunteers, n=30
# [8] = multiple doses 500 mg t.i.d., 7th day, mean±SD, n=10
# [9] = single oral dose 500 mg, mean±SD, n=10
# [10] = single oral dose 1000 mg, mean±SD, n=10
# [11] = single oral dose 1500 mg, mean±SD, n=10
substance,measurement,setting,value
2-amino-2-deoxy-D-glucose [glucosamine],"urine glucosamine levels (baseline), mean",[1]; [6],4.96 ± 1.74 µg/mL
same,"urine glucosamine levels (baseline), range",[1]; [6],2.79 to 8.07 µg/mL
same,Urine excretion (% of dose),[1]; 0–3 h after dosing,0.434±0.300%
same,Urine excretion (% of dose),[1]; 0–6 h after dosing,1.39±1.45%
same,Urine excretion (% of dose),[1]; 0–10 h after dosing,1.83±1.84%
same,Urine excretion (% of dose),[1]; 0–14 h after dosing,1.90±1.86%
same,Urine excretion (% of dose),[1]; 0–24 h after dosing,1.99±1.86%
same,"Stability, Accuracy (% of nominal conc.)","[2]; 2.21 μg/mL, Freeze-thaw (n=3)",106.6%
same,"Stability, Accuracy (% of nominal conc.)","[2]; 2.21 μg/mL, Long-term after 60 d (−20 °C)",99.2%
same,"Stability, Accuracy (% of nominal conc.)","[2]; 2.21 μg/mL, Short-term after 8 h (25 °C)",104.2%
same,"Stability, Accuracy (% of nominal conc.)","[2]; 42.7 μg/mL, Freeze-thaw (n=3)",105.3%
same,"Stability, Accuracy (% of nominal conc.)","[2]; 42.7 μg/mL, Long-term after 60 d (−20 °C)",103.7%
same,"Stability, Accuracy (% of nominal conc.)","[2]; 42.7 μg/mL, Short-term after 8 h (25 °C)",111.2%
same,"Stability, Accuracy (% of nominal conc.)","[3]; 0.020 μg/mL, Freeze-thaw (n=3)",100.0%
same,"Stability, Accuracy (% of nominal conc.)","[3]; 0.020 μg/mL, Long-term after 60 d (−20 °C)",90.0%
same,"Stability, Accuracy (% of nominal conc.)","[3]; 1.660 μg/mL, Freeze-thaw (n=3)",105.2%
same,"Stability, Accuracy (% of nominal conc.)","[3]; 1.660 μg/mL, Long-term after 60 d (−20 °C)",106.6%
same,"Stability, Accuracy (% of nominal conc.)","[3]; 1.660 μg/mL, Short-term after 8 h (25 °C)",98.4%
same,stability in plasma and urine under different storage conditions,"[3]; three freeze-thaw cycles, 8 h bench-top, −20 °C up to 2 months, plasma and urine",stable
same,"plasma glucosamine baseline levels, mean value",[4]; Caucasian volunteers,45.3 ng/mL
same,Endogenous level of glucosamine in human plasma,[4]; human plasma,10 to 200 ng/mL
same,accumulation after multiple doses,[5]; 500 mg t.i.d. for 7 consecutive days vs single dose,no significant accumulation effects
same,dose linearity of absorption (dose-normalized AUC and Cmax),"[5]; 1500 mg vs 500 and 1000 mg dose groups, P<0.05",non-linear absorption at higher doses
same,time at which peak concentration was reached,"[5]; after oral administration, all dose groups",about 2 h
same,"plasma glucosamine baseline levels, mean",[5]; [7],16.7 ± 26.9 ng/mL
same,"plasma glucosamine baseline levels, range",[5]; [7],0 to 120 ng/mL
same,AUC0–10,[5]; [8],1.02 ± 0.24 µg·h/mL
same,AUC0–∞,[5]; [8],1.02 ± 0.24 µg·h/mL
same,AUCss,[5]; [8],1.00 ± 0.24 µg·h/mL
same,Css_av,[5]; [8],0.125 ± 0.031 µg/mL
same,Css_min,[5]; [8],0.059 ± 0.056 µg/mL
same,DF,[5]; [8],1.90±0.93%
same,MRT0–10,[5]; [8],2.70 ± 0.34 h
same,Tmax,[5]; [8],1.90 ± 1.10 h
same,t1/2,[5]; [8],1.41 ± 0.76 h
same,Cmax,[5]; [8],0.294 ± 0.076 µg/mL
same,time at which plasma glucosamine was eliminated to the baseline level,[5]; post-dosing,about 10 h
same,AUC0–10,[5]; [9],1.42 ± 0.20 µg·h/mL
same,AUC0–∞,[5]; [9],1.43 ± 0.21 µg·h/mL
same,MRT0–10,[5]; [9],3.18 ± 0.71 h
same,Tmax,[5]; [9],2.60 ± 1.39 h
same,t1/2,[5]; [9],1.17 ± 0.40 h
same,AUC0–10,[5]; [10],3.37 ± 1.02 µg·h/mL
same,AUC0–∞,[5]; [10],3.42 ± 1.01 µg·h/mL
same,MRT0–10,[5]; [10],3.57 ± 0.24 h
same,Tmax,[5]; [10],2.70 ± 0.86 h
same,t1/2,[5]; [10],1.32 ± 0.35 h
same,Cmax,[5]; [10],0.795 ± 0.280 µg/mL
same,AUC0–10,[5]; [11],4.03 ± 1.28 µg·h/mL
same,AUC0–∞,[5]; [11],4.18 ± 1.40 µg·h/mL
same,MRT0–10,[5]; [11],3.30 ± 0.61 h
same,Tmax,[5]; [11],1.90 ± 0.84 h
same,t1/2,[5]; [11],1.36 ± 0.94 h
same,Cmax,[5]; [11],0.925 ± 0.280 µg/mL

# — PMC5760825 (Journal of Pharmaceutical Analysis, 2011)
